# Measurements reported in ChEMBL document CHEMBL1137097, “Discovery of potent and orally bioavailable N,N'-diarylurea antagonists for the CXCR2 chemokine receptor” (Bioorg Med Chem Lett, 2004).
# How the values were obtained:
# [1] = Oral bioavailability in rat; type: ADME, organism-based; conditions: in vivo
# How it was run: (§1)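 Male Sprague–Dawley rats, n=3 per study, in an iv/po crossover design. Dosed in aqueous solution with 1% DMSO and up to 20% hydroxypropyl-beta-cyclodextrin, 4 and 8 µmol/kg for iv and po. Lateral tail vein blood sampling. Plasma drug measured by LC/MS/MS, lower limit of quantification >10ng/mL.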
# [2] = Plasma clearance in rat; type: ADME, organism-based; how it was run: as §1
# [3] = molecular target: T1, C-X-C chemokine receptor type 2 (Homo sapiens, UniProt P25025); experiment: Concentration required to inhibit [125I]IL-8 binding towards C-X-C chemokine receptor type 2 of human expressed in CHO cells; type: cell-based
# T1 sequence (P25025 whole entry): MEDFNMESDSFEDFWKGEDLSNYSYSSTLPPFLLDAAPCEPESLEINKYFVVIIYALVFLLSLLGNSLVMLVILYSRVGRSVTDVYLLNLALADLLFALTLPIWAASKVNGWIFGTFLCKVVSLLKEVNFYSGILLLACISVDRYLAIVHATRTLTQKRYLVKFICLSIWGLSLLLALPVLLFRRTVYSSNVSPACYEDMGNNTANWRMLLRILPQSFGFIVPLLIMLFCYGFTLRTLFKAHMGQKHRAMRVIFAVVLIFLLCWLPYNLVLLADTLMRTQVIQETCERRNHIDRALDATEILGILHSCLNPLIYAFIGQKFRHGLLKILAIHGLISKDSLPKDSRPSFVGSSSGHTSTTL
# How it was run: (§2)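 SPA binding on membranes from CHO cell lines expressing CXCR1 or CXCR2. Competition against radiolabeled human recombinant [125I]-IL-8 at 0.23nM. Values are the mean of three individual experiments.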
# [4] = pKa value was determined; type: physicochemical
# How it was run: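 pKa calculated in silico, not measured experimentally.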
# [5] = molecular target: T2, C-X-C chemokine receptor type 1 (Homo sapiens, UniProt P25024); experiment: Concentration required to inhibit [125I]-IL-8 binding towards C-X-C chemokine receptor type 1 of human expressed in CHO cells; type: cell-based; how it was run: as §2
# T2 sequence (P25024 whole entry): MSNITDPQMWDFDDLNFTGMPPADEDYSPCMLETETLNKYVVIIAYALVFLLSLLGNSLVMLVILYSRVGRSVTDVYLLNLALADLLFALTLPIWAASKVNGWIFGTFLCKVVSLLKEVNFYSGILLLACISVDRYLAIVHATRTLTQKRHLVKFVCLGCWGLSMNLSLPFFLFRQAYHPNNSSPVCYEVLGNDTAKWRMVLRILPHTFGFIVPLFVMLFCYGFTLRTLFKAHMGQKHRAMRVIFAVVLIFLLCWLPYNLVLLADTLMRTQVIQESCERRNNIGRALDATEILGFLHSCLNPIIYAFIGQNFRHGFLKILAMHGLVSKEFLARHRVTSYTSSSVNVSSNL
# [6] = In vitro intrinsic clearance of urea in rat liver microsomes in absence of UDPGA; type: ADME, Microsome
# How it was run: (§3)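 Rat or human liver microsomes at 0.5mg microsomal protein/mL, run with or without UDPGA. Final compound 0.5–1 µM. Substrate loss followed by LC/MS/MS over a 30-min incubation. CLint taken from the slope of substrate disappearance versus time.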
# [7] = In vitro intrinsic clearance of urea in human liver microsomes in absence of UDPGA; type: ADME, Microsome; how it was run: as §3
# [8] = In vitro intrinsic clearance of urea in rat liver microsomes in presence of UDPGA; type: ADME, Microsome; how it was run: as §3
# [9] = In vitro intrinsic clearance of urea in human liver microsomes in presence of UDPGA; type: ADME, Microsome; how it was run: as §3
bioavailability [1],clearance [2],IC50 [3],pKa [4],IC50 [5],CL [6],CL [7],CL [8],CL [9],SMILES
100%,23.4 mL/min/kg,12 nM,6.19,4320 nM,–,–,–,–,CN(C)S(=O)(=O)c1c(Cl)ccc(NC(=O)Nc2ccccc2Br)c1O
6.6%,323 mL/min/kg,906 nM,8.24,–,–,–,–,–,O=C(Nc1ccc(Cl)cc1O)Nc1ccccc1Br
3.6%,105 mL/min/kg,10 nM,7.11,6040 nM,1.5 ml min-1 g-1 liver,0.74 ml min-1 g-1 liver,5.3 ml min-1 g-1 liver,1.5 ml min-1 g-1 liver,NC(=O)c1c(Cl)ccc(NC(=O)Nc2ccccc2Br)c1O
13%,73.6 mL/min/kg,63 nM,7.24,13400 nM,–,–,–,–,O=C(Nc1ccccc1Br)Nc1ccc(Cl)c(Cl)c1O
86%,16.1 mL/min/kg,7 nM,6.12,1370 nM,1.5 ml min-1 g-1 liver,0.74 ml min-1 g-1 liver,5.3 ml min-1 g-1 liver,1.5 ml min-1 g-1 liver,NS(=O)(=O)c1c(Cl)ccc(NC(=O)Nc2ccccc2Br)c1O
67%,104 mL/min/kg,114 nM,6.85,30000 nM,–,–,–,–,Cl.NCc1c(Cl)ccc(NC(=O)Nc2ccccc2Br)c1O
